Results: PubChem BioAssay AID1517 (The Scripps Research Institute Molecular Screening Center, 2009)
Some of the results follow. Calls of active or inactive are those of the source.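 How the source made its calls: active means percent inhibition of p97 ATPase above a set limit, the primary screen's mean plus 3 SD (cut at about 15% in these data); inactive means the rest.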

Target: Transitional endoplasmic reticulum ATPase (Homo sapiens) (UniProt P55072)
Assay: blockers of p97 ATP hydrolysis – biochemical, confirmation (AID 1517);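 further: 0% = DMSO wells and 100% = wells lacking p97 protein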
Details: recombinant p97 ATPase, Kinase-Glo ATP luminescence; at 8 µM; hits give high values
Method in brief: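 Material: recombinant p97; timing: 30 min preincubation at 25 °C plus 3 h with ATP; signal: Kinase-Glo luminescence; read-out basis: percent inhibition of ATPase activity, normalized to DMSO and no-enzyme wells; benchmarks: DMSO wells without compound and wells lacking p97 enzyme; repeats: triplicate wells per compound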

Sequence of Transitional endoplasmic reticulum ATPase (Homo sapiens) (P55072 whole entry, looked up): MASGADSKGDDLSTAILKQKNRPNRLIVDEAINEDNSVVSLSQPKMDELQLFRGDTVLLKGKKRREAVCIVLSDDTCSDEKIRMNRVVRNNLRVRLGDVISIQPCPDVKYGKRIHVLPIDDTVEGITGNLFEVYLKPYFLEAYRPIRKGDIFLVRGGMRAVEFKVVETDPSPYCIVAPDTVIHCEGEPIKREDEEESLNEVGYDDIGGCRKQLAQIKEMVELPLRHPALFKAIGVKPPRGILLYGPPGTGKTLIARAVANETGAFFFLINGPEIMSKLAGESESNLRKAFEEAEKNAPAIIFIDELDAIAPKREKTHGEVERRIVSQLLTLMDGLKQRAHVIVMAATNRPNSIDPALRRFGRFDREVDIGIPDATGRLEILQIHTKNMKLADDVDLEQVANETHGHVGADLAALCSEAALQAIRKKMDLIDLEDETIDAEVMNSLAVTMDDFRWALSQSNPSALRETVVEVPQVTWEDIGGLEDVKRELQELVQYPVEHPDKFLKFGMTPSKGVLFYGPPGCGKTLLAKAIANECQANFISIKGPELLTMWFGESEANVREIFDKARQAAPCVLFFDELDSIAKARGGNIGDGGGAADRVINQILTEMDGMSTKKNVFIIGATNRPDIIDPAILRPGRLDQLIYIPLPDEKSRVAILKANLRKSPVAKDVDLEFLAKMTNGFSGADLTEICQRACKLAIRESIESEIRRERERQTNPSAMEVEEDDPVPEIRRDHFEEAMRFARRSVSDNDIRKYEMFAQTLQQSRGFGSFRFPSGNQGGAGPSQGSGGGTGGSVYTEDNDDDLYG

| Structure (SMILES) | inhibition |
| --- | --- |
| Clc1ccc(C2=CSC3=Nc4cccc5cccc(c45)N23)cc1 | 2.9% (inactive) |
| Cc1cc(C)c2cc(CN(Cc3nnnn3Cc3ccc(F)cc3)C3CCCC3)c(=O)[nH]c2c1 | 4.43% (inactive) |
| CCC(C)NC(=O)CSC1=Nc2ccccc2C2=NC(CCC(=O)NCc3ccco3)C(=O)N12 (stereo not drawn) | 4.93% (inactive) |
| C=CCn1c(N)c(C(=O)OCC(C)C)c2nc3ccccc3nc21 | 18.1% (active) |
| O=C(OCC1O[C@@H](OC(=O)c2cc(O)c(O)c(O)c2)[C@@H](OC(=O)c2cc(O)c(O)c(O)c2)[C@@H](OC(=O)c2cc(O)c(O)c(O)c2)[C@@H]1OC(=O)c1cc(O)c(O)c(O)c1)c1cc(O)c(O)c(O)c1 (stereo partly drawn) | 59.8% (active) |
| COc1ccccc1C1C(C#N)=C(N)Oc2c1c(-c1ccccc1)nn2-c1ccccc1 (stereo not drawn) | 1.04% (inactive) |
| COc1ccc(-c2cc(-c3ccc(N)cc3)nc(N)c2C#N)cc1OC | 19.8% (active) |
| O=C(c1[nH]ncc1-c1ccc(Cl)cc1)C1CO1 (stereo not drawn) | 12.5% (inactive) |
| CCN(CC)CCNC(=O)CCCCCn1c(=O)[nH]c2cc(C(=O)OC)ccc2c1=O | 2.31% (inactive) |
| Oc1c(Cl)cc(Cl)c(Cl)c1Cc1c(O)c(Cl)cc(Cl)c1Cl | 73.9% (active) |
| Nc1ccc2nc3c(=O)[nH]c(=S)[nH]c3nc2c1 | 25.4% (active) |
| COc1ccc(-c2[nH]ncc2/C=N/NC(=O)c2cc(Br)ccc2O)c(OC)c1 | 25.7% (active) |
| Cc1no[n+]([O-])c1COc1ccccc1/C=C1\NC(=S)NC1=O | 39.9% (active) |
| N#Cc1c(N2CCCCC2)nc(N)c2c(N)nc(SCC(=O)O)cc12 | 46% (active) |
| O=C(NNC(=S)Nc1ccccc1)c1cccc(S(=O)(=O)N2CCOCC2)c1 | 3.56% (inactive) |
| CC(=O)N1CCc2cc(Br)cc(S(=O)(=O)CCC(=O)Nc3c(C)n(C)n(-c4ccccc4)c3=O)c21 | 2.71% (inactive) |
| N#CC1=C(N)Oc2[nH]c(=S)[nH]c(=O)c2C12C(=O)Nc1ccccc12 (stereo not drawn) | 25.8% (active) |

| Structure (SMILES) | inhibition |
| --- | --- |
| Cc1[nH][nH]c(=O)c1C(c1ccc(-c2ccc(Cl)cc2)o1)c1c(C)[nH][nH]c1=O | 9.11% (inactive) |
| Oc1c(C=Nc2cccc3nsnc23)ccc2ccccc12 | 4.01% (inactive) |
| [O-][n+]1onc2c1CCc1[nH]c(-c3ccccc3)nc1-2 | 39.8% (active) |
| CCOC(=O)N1CCC(c2cc(=O)n(-c3ccccc3)[nH]2)CC1 | 7.34% (inactive) |
| COc1ccc2c(c1)C(=C(C#N)C#N)C(=O)N2CCc1ccccc1 | 19.5% (active) |
| CC(C(=O)O)n1cnc2sc3c(c2c1=O)CCCC3 (stereo not drawn) | 6.68% (inactive) |
| COc1ccc(Cl)cc1C(=O)NNC(=O)c1nc2nc(C)cc(C)n2n1 | 20.8% (active) |
| Cc1ccc2c(c1)NCC(C(=O)NC1CCC(C)CC1)O2 (stereo not drawn) | 4.67% (inactive) |
| O=C(/C=C/c1ccc(Cl)c([N+](=O)[O-])c1)c1ccc(O)cc1 | 10.9% (inactive) |
| CCN1C(=O)/C(=C2/Sc3ccccc3N2CCCS(=O)(=O)O)SC1=S | 4.27% (inactive) |
| NC(N)=N/N=C/c1ccc(OCc2ccc(Cl)cc2Cl)cc1 | 37.7% (active) |
| CC1CCCN(C(C(=O)Nc2ccc(C(C)C)cc2)c2ccc3c(c2)OCO3)C1 (stereo not drawn) | -0.84% (inactive) |
| N=C1C(c2nc3ccccc3s2)=C(O)CN1NC(=O)c1ccc([N+](=O)[O-])cc1 | 37.1% (active) |
| CCOc1c(Br)cc(/C=C2\C(=O)N(CCC#N)N=C2C)cc1OC | 6.06% (inactive) |
| C=CCn1c(=S)[nH]c2scc(-c3ccco3)c2c1=O | 13.5% (inactive) |
| CCN(c1ccccc1)S(=O)(=O)c1ccc(N)cc1 | 1.51% (inactive) |
